Measurements from ChEMBL document CHEMBL3784971, “Synthesis, characterization, antimicrobial and biofilm inhibitory studies of new esterquats” (Bioorg Med Chem Lett, 2016).
The source made the active and inactive calls.

How the values were obtained:
Staphylococcus aureus [1] = experiment: Antimicrobial activity against Staphylococcus aureus MTCC 96 assessed as growth inhibition after 24 hrs by agar well diffusion method; type: functional; settings: MTCC 96, 24 h
Bacillus subtilis [2] = experiment: Antimicrobial activity against Bacillus subtilis MTCC 121 assessed as growth inhibition after 24 hrs by agar well diffusion method; type: functional; settings: MTCC 121, 24 h
Staphylococcus aureus [3] = experiment: Antimicrobial activity against Staphylococcus aureus MLS16 MTCC 2940 assessed as growth inhibition after 24 hrs by agar well diffusion method; type: functional; settings: MLS16 MTCC 2940, 24 h
Micrococcus luteus [4] = experiment: Antimicrobial activity against Micrococcus luteus MTCC 2470 assessed as growth inhibition after 24 hrs by agar well diffusion method; type: functional; settings: MTCC 2470, 24 h
Raoultella planticola [5] = experiment: Antimicrobial activity against Klebsiella planticola MTCC 530 assessed as growth inhibition after 24 hrs by agar well diffusion method; type: functional; settings: MTCC 530, 24 h
Escherichia coli [6] = experiment: Antimicrobial activity against Escherichia coli MTCC 739 assessed as growth inhibition after 24 hrs by agar well diffusion method; type: functional; settings: MTCC 739, 24 h
Pseudomonas aeruginosa = experiment: Antimicrobial activity against Pseudomonas aeruginosa MTCC 2453 assessed as growth inhibition after 24 hrs by agar well diffusion method; type: functional; settings: MTCC 2453, 24 h
Staphylococcus aureus [7] = experiment: Bactericidal activity against Staphylococcus aureus MTCC 96 after 24 hrs by serial dilution method; type: functional; settings: MTCC 96, 24 h
Bacillus subtilis [8] = experiment: Bactericidal activity against Bacillus subtilis MTCC 121 after 24 hrs by serial dilution method; type: functional; settings: MTCC 121, 24 h
Staphylococcus aureus [9] = experiment: Bactericidal activity against Staphylococcus aureus MLS16 MTCC 2940 after 24 hrs by serial dilution method; type: functional; settings: MLS16 MTCC 2940, 24 h
Micrococcus luteus [10] = experiment: Bactericidal activity against Micrococcus luteus MTCC 2470 after 24 hrs by serial dilution method; type: functional; settings: MTCC 2470, 24 h
Raoultella planticola [11] = experiment: Bactericidal activity against Klebsiella planticola MTCC 530 after 24 hrs by serial dilution method; type: functional; settings: MTCC 530, 24 h
Escherichia coli [12] = experiment: Bactericidal activity against Escherichia coli MTCC 739 after 24 hrs by serial dilution method; type: functional; settings: MTCC 739, 24 h
Bacillus subtilis [13] = experiment: Antibiofilm activity against Bacillus subtilis MTCC 121 after 24 hrs by crystal violet staining based assay; type: functional, organism-based; settings: MTCC 121, 24 h
Method in brief: (§1)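 Biofilm inhibition tested for amine esters and esterquats. IC50 values (µg/mL) are the mean of three determinations, with ciprofloxacin as reference.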

Staphylococcus aureus [14] = experiment: Antibiofilm activity against Staphylococcus aureus MLS16 MTCC 2940 after 24 hrs by crystal violet staining based assay; type: functional, organism-based; settings: MLS16 MTCC 2940, 24 h; method in brief: as §1
Micrococcus luteus [15] = experiment: Antibiofilm activity against Micrococcus luteus MTCC 2470 after 24 hrs by crystal violet staining based assay; type: functional, organism-based; settings: MTCC 2470, 24 h; method in brief: as §1
Staphylococcus aureus [16] = experiment: Bactericidal activity against Staphylococcus aureus MLS16 MTCC 2940 assessed as increase in intracellular ROS accumulation in at 0.5 to 2 ug/mL after 24 hrs by DCFHDA staining based fluorometric assay; type: functional, organism-based
Method in brief: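 Intracellular ROS measured in cells of mature biofilms using the general ROS fluorescent probe 2′,7′-dichlorofluorescein-diacetate (DCFH-DA), read as increase in fluorescence. Sessile cells and the supernatant were measured separately.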

Candida albicans [17] = experiment: Antimicrobial activity against Candida albicans MTCC 3017 assessed as growth inhibition after 24 hrs by agar well diffusion method; type: functional; settings: MTCC 3017, 24 h
Candida albicans [18] = experiment: Antimicrobial activity against Candida albicans MTCC 183 assessed as growth inhibition after 24 hrs by agar well diffusion method; type: functional; settings: MTCC 183, 24 h
Candida albicans [19] = experiment: Antimicrobial activity against Candida albicans MTCC 227 assessed as growth inhibition after 24 hrs by agar well diffusion method; type: functional; settings: MTCC 227, 24 h
Candida albicans [20] = experiment: Antimicrobial activity against Candida albicans MTCC 854 assessed as growth inhibition after 24 hrs by agar well diffusion method; type: functional; settings: MTCC 854, 24 h
Candida albicans [21] = experiment: Antimicrobial activity against Candida albicans MTCC 1637 assessed as growth inhibition after 24 hrs by agar well diffusion method; type: functional; settings: MTCC 1637, 24 h
Candida albicans [22] = experiment: Antimicrobial activity against Candida albicans MTCC 3018 assessed as growth inhibition after 24 hrs by agar well diffusion method; type: functional; settings: MTCC 3018, 24 h
Candida albicans [23] = experiment: Antimicrobial activity against Candida albicans MTCC 3958 assessed as growth inhibition after 24 hrs by agar well diffusion method; type: functional; settings: MTCC 3958, 24 h
Candida albicans [24] = experiment: Antimicrobial activity against Candida albicans MTCC 4748 assessed as growth inhibition after 24 hrs by agar well diffusion method; type: functional; settings: MTCC 4748, 24 h
Candida albicans [25] = experiment: Antimicrobial activity against Candida albicans MTCC 7315 assessed as growth inhibition after 24 hrs by agar well diffusion method; type: functional; settings: MTCC 7315, 24 h
Candida parapsilosis [26] = experiment: Antimicrobial activity against Candida parapsilosis MTCC 1744 assessed as growth inhibition after 24 hrs by agar well diffusion method; type: functional; settings: Lodderomyces parapsilosis, MTCC 1744, 24 h
[Candida] aaseri [27] = Antimicrobial activity against Candida aaseri MTCC 1962 assessed as growth inhibition after 24 hrs by agar well diffusion method; type: functional; settings: Yamadazyma aaseri, MTCC 1962, 24 h
Nakaseomyces glabratus [28] = experiment: Antimicrobial activity against Candida glabrata MTCC 3019 assessed as growth inhibition after 24 hrs by agar well diffusion method; type: functional; settings: MTCC 3019, 24 h
Pichia kudriavzevii [29] = experiment: Antimicrobial activity against Candida krusei MTCC 3020 assessed as growth inhibition after 24 hrs by agar well diffusion method; type: functional; settings: MTCC 3020, 24 h
Pichia sporocuriosa [30] = experiment: Antimicrobial activity against Issatchenkia hanoiensis MTCC 4755 assessed as growth inhibition after 24 hrs by agar well diffusion method; type: functional; settings: MTCC 4755, 24 h
Candida albicans [31] = experiment: Fungicidal activity against Candida albicans MTCC 3017 after 24 hrs by serial dilution method; type: functional; settings: MTCC 3017, 24 h
Candida albicans [32] = experiment: Fungicidal activity against Candida albicans MTCC 183 after 24 hrs by serial dilution method; type: functional; settings: MTCC 183, 24 h
Candida albicans [33] = experiment: Fungicidal activity against Candida albicans MTCC 227 after 24 hrs by serial dilution method; type: functional; settings: MTCC 227, 24 h
Candida albicans [34] = experiment: Fungicidal activity against Candida albicans MTCC 854 after 24 hrs by serial dilution method; type: functional; settings: MTCC 854, 24 h
Candida albicans [35] = experiment: Fungicidal activity against Candida albicans MTCC 1637 after 24 hrs by serial dilution method; type: functional; settings: MTCC 1637, 24 h
Candida albicans [36] = experiment: Fungicidal activity against Candida albicans MTCC 3018 after 24 hrs by serial dilution method; type: functional; settings: MTCC 3018, 24 h
Candida albicans [37] = experiment: Fungicidal activity against Candida albicans MTCC 3958 after 24 hrs by serial dilution method; type: functional; settings: MTCC 3958, 24 h
Candida albicans [38] = experiment: Fungicidal activity against Candida albicans MTCC 4748 after 24 hrs by serial dilution method; type: functional; settings: MTCC 4748, 24 h
Candida albicans [39] = experiment: Fungicidal activity against Candida albicans MTCC 7315 after 24 hrs by serial dilution method; type: functional; settings: MTCC 7315, 24 h
Candida parapsilosis [40] = experiment: Fungicidal activity against Candida parapsilosis MTCC 1744 after 24 hrs by serial dilution method; type: functional; settings: Lodderomyces parapsilosis, MTCC 1744, 24 h
[Candida] aaseri [41] = Fungicidal activity against Candida aaseri MTCC 1962 after 24 hrs by serial dilution method; type: functional; settings: Yamadazyma aaseri, MTCC 1962, 24 h
Nakaseomyces glabratus [42] = experiment: Fungicidal activity against Candida glabrata MTCC 3019 after 24 hrs by serial dilution method; type: functional; settings: MTCC 3019, 24 h
Pichia kudriavzevii [43] = experiment: Fungicidal activity against Candida krusei MTCC 3020 after 24 hrs by serial dilution method; type: functional; settings: MTCC 3020, 24 h
Pichia sporocuriosa [44] = experiment: Fungicidal activity against Issatchenkia hanoiensis MTCC 4755 after 24 hrs by serial dilution method; type: functional; settings: MTCC 4755, 24 h
Staphylococcus aureus [45] = experiment: Antibiofilm activity against Staphylococcus aureus MTCC 96 after 24 hrs by crystal violet staining based assay; type: functional, organism-based; settings: MTCC 96, 24 h; method in brief: as §1

O=C(O)c1cn(C2CC2)c2cc(N3CCNCC3)c(F)cc2c1=O [CIPROFLOXACIN]
1.9 µg/mL: MBC (Staphylococcus aureus [7]) | MBC (Micrococcus luteus [10]) | MBC (Raoultella planticola [11]) | MBC (Escherichia coli [12])
0.9 µg/mL: MIC (Staphylococcus aureus [1]) | MIC (Bacillus subtilis [2]) | MIC (Staphylococcus aureus [3]) | MIC (Micrococcus luteus [4]) | MIC (Raoultella planticola [5]) | MIC (Escherichia coli [6]) | MIC (Pseudomonas aeruginosa) | MBC (Bacillus subtilis [8]) | MBC (Staphylococcus aureus [9])
0.5 µg/mL: IC50 (Bacillus subtilis [13])
0.4 µg/mL: IC50 (Staphylococcus aureus [14])
active: Activity (Staphylococcus aureus [16])
0.6 µg/mL: IC50 (Micrococcus luteus [15])

COC(=O)CCCCCCCCCC[N+](C)(C1CCCCC1)C1CCCCC1.[Cl-]
2.5 µg/mL: IC50 (Staphylococcus aureus [45]) | IC50 (Micrococcus luteus [15])
> 125 µg/mL: MIC (Raoultella planticola [5]) | MIC (Escherichia coli [6]) | MIC (Pseudomonas aeruginosa) | MBC (Raoultella planticola [11]) | MBC (Escherichia coli [12])
62.5 µg/mL: MFC (Candida albicans [32]) | MFC (Candida albicans [36]) | MFC (Candida parapsilosis [40]) | MFC (Nakaseomyces glabratus [42]) | MFC (Pichia kudriavzevii [43])
3.6 µg/mL: IC50 (Staphylococcus aureus [14])
15.6 µg/mL: MIC (Candida albicans [17]) | MIC (Candida albicans [18]) | MIC (Candida albicans [19]) | MIC (Candida albicans [22]) | MIC (Candida albicans [23]) | MIC (Candida albicans [24]) | MIC (Candida albicans [25]) | MIC (Candida parapsilosis [26]) | MIC ([Candida] aaseri [27]) | MIC (Pichia sporocuriosa [30]) | MBC (Bacillus subtilis [8])
4.4 µg/mL: IC50 (Bacillus subtilis [13])
31.2 µg/mL: MIC (Candida albicans [20]) | MIC (Candida albicans [21]) | MIC (Nakaseomyces glabratus [28]) | MIC (Pichia kudriavzevii [29]) | MFC (Candida albicans [31]) | MFC (Candida albicans [33]) | MFC (Candida albicans [34]) | MFC (Candida albicans [35]) | MFC (Candida albicans [37]) | MFC (Candida albicans [38]) | MFC (Candida albicans [39]) | MFC ([Candida] aaseri [41]) | MFC (Pichia sporocuriosa [44])
7.8 µg/mL: MIC (Bacillus subtilis [2]) | MIC (Micrococcus luteus [4]) | MBC (Staphylococcus aureus [7]) | MBC (Staphylococcus aureus [9]) | MBC (Micrococcus luteus [10])
3.9 µg/mL: MIC (Staphylococcus aureus [1]) | MIC (Staphylococcus aureus [3])

CCCCCCCC[N+](C)(CCCCCCCC)CCCCCCCCCCC(=O)OC.[Cl-]
31.2 µg/mL: MIC (Raoultella planticola [5]) | MIC (Candida albicans [18]) | MIC (Candida albicans [21]) | MIC (Candida albicans [22]) | MIC (Candida albicans [23]) | MIC (Nakaseomyces glabratus [28]) | MIC (Pichia kudriavzevii [29]) | MIC (Pichia sporocuriosa [30]) | MFC (Candida albicans [31]) | MFC (Candida albicans [32]) | MFC (Candida albicans [33]) | MFC (Candida albicans [34]) | MFC (Candida albicans [36]) | MFC (Candida albicans [37]) | MFC (Candida albicans [38]) | MFC (Candida parapsilosis [40]) | MFC ([Candida] aaseri [41]) | MFC (Nakaseomyces glabratus [42]) | MFC (Pichia kudriavzevii [43]) | MFC (Pichia sporocuriosa [44])
3.9 µg/mL: MIC (Staphylococcus aureus [1]) | MIC (Micrococcus luteus [4])
4.6 µg/mL: IC50 (Bacillus subtilis [13])
7.8 µg/mL: MIC (Bacillus subtilis [2]) | MIC (Staphylococcus aureus [3]) | MBC (Micrococcus luteus [10])
4.8 µg/mL: IC50 (Staphylococcus aureus [14])
2 µg/mL: IC50 (Micrococcus luteus [15])
62.5 µg/mL: MIC (Candida parapsilosis [26]) | MFC (Candida albicans [35])
3.2 µg/mL: IC50 (Staphylococcus aureus [45])
> 125 µg/mL: MIC (Escherichia coli [6]) | MIC (Pseudomonas aeruginosa) | MBC (Raoultella planticola [11]) | MBC (Escherichia coli [12])
15.6 µg/mL: MIC (Candida albicans [17]) | MIC (Candida albicans [19]) | MIC (Candida albicans [20]) | MIC (Candida albicans [24]) | MIC (Candida albicans [25]) | MIC ([Candida] aaseri [27]) | MBC (Staphylococcus aureus [7]) | MBC (Bacillus subtilis [8]) | MBC (Staphylococcus aureus [9]) | MFC (Candida albicans [39])
